The record followed here is ChEMBL document CHEMBL5712082, “PRMT5-mediated regulation of developmental myelination” (Nat Commun, 2018).

Active and inactive are the calls of the source. No cut-off for these calls is given here.

For series [1], the target named is Protein arginine N-methyltransferase 5 (Mus musculus) (UniProt Q8CIG8). As to the kind of experiment: Inhibition of PRMT5 in mouse oligodendrocyte progenitor cells assessed as decrease in levels of H4R3me2s incubated for 24 to 72 hrs by immunoreactivity based analysis. As to conditions: Oligodendrocyte progenitor cell, time 24-72 hrs. Put shortly: (§1)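 Primary OPCs in growth-factor-free chemically defined medium, treated with DMSO or inhibitor over a time course. Fixed cells immunostained for H4R3me2s or H4K5ac. Nuclear pixel intensity measured by confocal imaging in an average of 395 cells per condition, three biological replicates.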
Sequence of Protein arginine N-methyltransferase 5 (Mus musculus) (Q8CIG8 whole entry): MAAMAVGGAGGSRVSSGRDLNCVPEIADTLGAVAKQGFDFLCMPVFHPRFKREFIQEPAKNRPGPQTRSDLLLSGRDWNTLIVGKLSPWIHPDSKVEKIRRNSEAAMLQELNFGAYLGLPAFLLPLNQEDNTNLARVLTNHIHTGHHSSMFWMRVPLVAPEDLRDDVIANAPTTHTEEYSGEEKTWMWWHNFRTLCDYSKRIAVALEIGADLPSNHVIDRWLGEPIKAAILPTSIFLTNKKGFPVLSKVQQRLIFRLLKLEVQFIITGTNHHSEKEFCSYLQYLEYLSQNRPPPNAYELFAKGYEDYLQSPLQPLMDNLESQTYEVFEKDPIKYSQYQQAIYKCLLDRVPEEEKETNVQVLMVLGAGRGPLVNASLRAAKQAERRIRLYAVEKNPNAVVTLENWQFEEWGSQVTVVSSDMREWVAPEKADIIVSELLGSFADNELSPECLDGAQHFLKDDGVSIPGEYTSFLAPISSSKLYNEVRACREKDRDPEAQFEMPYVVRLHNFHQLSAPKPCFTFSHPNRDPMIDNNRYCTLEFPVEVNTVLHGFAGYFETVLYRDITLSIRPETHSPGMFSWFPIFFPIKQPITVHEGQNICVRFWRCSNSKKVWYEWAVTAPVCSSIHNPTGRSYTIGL

Series [2] shares this target. The series can be described thus: Inhibition of PRMT5 in mouse oligodendrocyte progenitor cells assessed as increase in levels of H4K5Ac incubated for 24 to 72 hrs by immunoreactivity based analysis. As to conditions: Oligodendrocyte progenitor cell, time 24-72 hrs. Put shortly: as §1
For series [3] the target is unchanged. The series can be described thus: Inhibition of PRMT5 in mouse oligodendrocyte progenitor cells assessed as decrease in levels of H4R3me2s in presence of 0.2 uM KAT inhibitor NU-9056 after 24 to 48 hrs by immunoreactivity based analysis. The conditions noted are these: Oligodendrocyte progenitor cell, time 24-48 hrs.
Series [4] in a line: Effect on cell proliferation in Trp53fl/fl wild type mouse oligodendrocyte progenitor cells at 10 nM by cell count assay. The conditions noted are these: 0.01 µM. It is filed as toxicity, cell-based. Put shortly:
(§2)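 Primary OPCs from Trp53fl/fl mice (P7 immunopanning for PDGFRα), uninfected, alongside Cre-retrovirus-infected Trp53−/− counterparts. Cultured in SATO medium with PDGF-AA 10 ng/ml + bFGF 20 ng/ml (proliferating) or without growth factors + T3 60 nM (differentiating). Treated ± 10 nM inhibitor, DMSO controls. Cell counts averaged over three biological replicates.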

Series [5] deals with Protein arginine N-methyltransferase 5 (Mus musculus) (UniProt Q8CIG8). As to the kind of experiment: Inhibition of PRMT5 in mouse oligodendrocyte progenitor cells assessed as decrease in levels of H4R3me2s in presence of 100 uM KAT inhibitor Butyrolactone-3 after 24 to 48 hrs by immunoreactivity based analysis. The conditions noted are these: Oligodendrocyte progenitor cell, time 24-48 hrs.

The target is the same in series [6]. The series can be described thus: Inhibition of PRMT5 in mouse oligodendrocyte progenitor cells assessed as decrease in expression of P53-responsive genes ((Mdm2, Cdkn1a, Perp) in presence of 0.2 uM KAT inhibitor NU-9056 after 48 hrs by qRT-PCR analysis. In kind it is cell-based. As to conditions: Oligodendrocyte progenitor cell.
Series [7] in a line: Effect on cell proliferation in mouse oligodendrocyte progenitor cells assessed as Ki67+/PDGFRalpha+ cell count measured after 12 to 48 hrs by immunoreactivity based assay. In kind it is toxicity. The conditions noted are these: time 12-48 hrs. In short, it runs like this:
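P7 mouse OPCs immunopanned for PDGFRα, kept proliferating in SATO medium with PDGF-AA and bFGF, then treated with inhibitor or DMSO. Cells fixed in 4% PFA and immunostained for PDGFRα and KI67. Double-positive (KI67+ PDGFRα+) cells counted by confocal imaging from three biological replicates.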

For series [8], the target named is Protein arginine N-methyltransferase 5 (Mus musculus) (UniProt Q8CIG8). As to the kind of experiment: Inhibition of PRMT5 in mouse oligodendrocyte progenitor cells assessed as decreased in number of differentiating cells in presence of 100 uM KAT inhibitor Butyrolactone-3 after 24 to 48 hrs by CNP and MBP staining based assay. The conditions noted are these: Oligodendrocyte progenitor cell, time 24-48 hrs.

For series [9] the target is unchanged. As to the kind of experiment: Inhibition of PRMT5 in mouse oligodendrocyte progenitor cells assessed as increase in levels of H4K5Ac at 10 nM incubated for 24 to 72 hrs by Western blot analysis. In kind it is cell-based. As to conditions: Oligodendrocyte progenitor cell, time 24-72 hrs.
Series [10] has the same target. The series can be described thus: Inhibition of PRMT5 in Trp53-/- mouse oligodendrocyte progenitor cells assessed as reduction of the number of cleaved caspase--3-positive CNP+ cells in differentiating OPCs. It is filed as cell-based. As to conditions: Oligodendrocyte progenitor cell. Put shortly:
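Trp53−/− OPCs (Trp53fl/fl OPCs infected with Cre retrovirus) and Trp53fl/fl OPCs held in differentiating conditions (no growth factors, 60 nM T3) with or without 10 nM inhibitor. Immunostained for CNP and cleaved caspase-3 with DAPI. CNP+/DAPI+ ratio and cleaved caspase-3 intensity from three biological replicates, expressed relative to untreated cells of the same genotype.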

Series [11] has the same target. As to the kind of experiment: Inhibition of PRMT5 in mouse oligodendrocyte progenitor cells assessed as decrease in levels of H4R3me2s at 10 nM incubated for 24 to 72 hrs by Western blot analysis. It is filed as cell-based. As to conditions: Oligodendrocyte progenitor cell, time 24-72 hrs.
Series [12] has the same target. As to the kind of experiment: Inhibition of PRMT5 in mouse oligodendrocyte progenitor cells assessed as decreased in number of differentiating cells in presence of 0.2 uM KAT inhibitor NU-9056 after 24 to 48 hrs by CNP and MBP staining based assay. As to conditions: Oligodendrocyte progenitor cell, time 24-48 hrs.
For series [13] the target is unchanged. The series can be described thus: Inhibition of PRMT5 in mouse oligodendrocyte progenitor cells assessed as decrease in expression of P53-responsive genes ((Mdm2, Cdkn1a, Perp) in presence of 100 uM KAT inhibitor Butyrolactone-3 after 48 hrs by qRT-PCR analysis. In kind it is cell-based. The conditions noted are these: Oligodendrocyte progenitor cell.
Series [14] has the same target. As to the kind of experiment: Inhibition of PRMT5 in mouse oligodendrocyte progenitor cells assessed as decrease in expression of P53-responsive genes ((Mdm2, Cdkn1a, Perp) after 48 hrs by qRT-PCR analysis. It is filed as cell-based. As to conditions: Oligodendrocyte progenitor cell.
Series [15] has the same target. The series can be described thus: Inhibition of PRMT5 in Trp53fl/fl wild type mouse oligodendrocyte progenitor cells assessed as decreased in number of differentiating cells at 10 nM by cell count assay. It is filed as cell-based. In short, it runs like this:
as §2

Series [16] concerns Oligodendrocyte progenitor cell. The series can be described thus: Inhibition of HDAC in mouse oligodendrocyte progenitor cells assessed as decreased in number of differentiating cells at 20 nM after 24 to 48 hrs by CNP and MBP staining based assay. The conditions noted are these: time 24-48 hrs.

With `O=C(NC[C@H](O)CN1CCc2ccccc2C1)c1ccnc(NC2CCC2)c1`, the inhibition result in series [1], in series [2], in [9], in series [10], in series [11] and in series [14] was “Active” in each case. The inhibition entry in series [15] was “Active”. Moreover, the inhibition result in [3], in series [5], in series [6], in series [8], in [12] and in [13] was “inactive” throughout. Besides, the Activity result in [4] was “Toxic”; in series [7], “Non-Toxic”.
As for `CC(/C=C/C(=O)NO)=C\[C@@H](C)C(=O)c1ccc(N(C)C)cc1`, the inhibition entry in series [16] was “Active”.
